Source: ChEMBL document CHEMBL1154616, “Synthesis and antitumor activity studies of some new fused 1,2,4-triazole derivatives carrying 2,4-dichloro-5-fluorophenyl moiety” (Eur J Med Chem, 2009)

Legend:
Format in all cases: functional
MOLT-4 = assay: Anticancer activity against human MOLT4 cells after 48 hrs by sulforhodamine B assay; conditions: MOLT-4, 48 h
Procedure, shortened: (§1)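 Full 60-cell-line panel, compounds tested over a five-log dose range. Cells are preincubated on microtiter plates, the agent is added, and cultures run 48 h. The end point is sulphorhodamine B protein staining. GI50 is taken as the concentration giving 50% growth inhibition relative to untreated control cells.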

SR = assay: Anticancer activity against human SR cells after 48 hrs by sulforhodamine B assay
Procedure, shortened: (§2)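 Cells from the 60-line full panel are preincubated on microtiter plates, then treated across a five-log dose range for 48 h. Growth is read with the protein-binding dye sulforhodamine B. GI50 is the concentration giving 50% growth inhibition relative to untreated control cells.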

CAKI-1 = assay: Anticancer activity against human Caki1 cells after 48 hrs by sulforhodamine B assay; conditions: CAKI-1, 48 h; procedure, shortened: as §1
NCI/ADR-RES = assay: Anticancer activity against human NCI/ADR-RES cells after 48 hrs by sulforhodamine B assay; procedure, shortened: as §1
[1] = Anticancer activity against human Hs 578T cells after 48 hrs by sulforhodamine B assay; procedure, shortened: as §1
Malme-3M = assay: Anticancer activity against human MALME-3M cells after 48 hrs by sulforhodamine B assay; procedure, shortened: as §1
MCF7 [2] = assay: Anticancer activity against human MCF7 cells assessed as cell growth at 100 uM after 48 hrs by sulforhodamine B assay relative to control; conditions: MCF7, 48 h, read-out: Activity
Procedure, shortened: (§3)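 Three-cell-line prescreen (NCI-H460 lung, MCF7 breast, SF 268 CNS), each preincubated on microtiter plates. The agent is added at a single concentration and cultures are incubated 48 h. Growth is read by sulphorhodamine B protein staining and reported as percent growth of treated versus untreated control cells; negative values indicate cell kill.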

OVCAR-8 = assay: Anticancer activity against human OVCAR8 cells after 48 hrs by sulforhodamine B assay; conditions: OVCAR-8, 48 h; procedure, shortened: as §1
UACC-62 = assay: Anticancer activity against human UACC62 cells after 48 hrs by sulforhodamine B assay; conditions: UACC-62, 48 h; procedure, shortened: as §2
MCF7 [3] = assay: Anticancer activity against human MCF7 cells after 48 hrs by sulforhodamine B assay; conditions: MCF7, 48 h; procedure, shortened: as §1
EKVX = assay: Anticancer activity against human EKVX cells after 48 hrs by sulforhodamine B assay; procedure, shortened: as §1
PC-3 = assay: Anticancer activity against human PC3 cells after 48 hrs by sulforhodamine B assay; conditions: PC-3, 48 h; procedure, shortened: as §1
SK-MEL-28 = assay: Anticancer activity against human SK-MEL-28 cells after 48 hrs by sulforhodamine B assay; conditions: SK-MEL-28, 48 h; procedure, shortened: as §1
MDA-MB-435 = assay: Anticancer activity against human MDA-MB-435 cells after 48 hrs by sulforhodamine B assay; conditions: MDA-MB-435, 48 h; procedure, shortened: as §1
SW-620 = assay: Anticancer activity against human SW620 cells after 48 hrs by sulforhodamine B assay; conditions: SW-620, 48 h; procedure, shortened: as §2
SF-268 [4] = assay: Anticancer activity against human SF268 cells after 48 hrs by sulforhodamine B assay; conditions: SF-268, 48 h; procedure, shortened: as §1
NCI-H226 = assay: Anticancer activity against human NCI-H226 cells after 48 hrs by sulforhodamine B assay; conditions: NCI-H226, 48 h; procedure, shortened: as §1
[5] = Anticancer activity against human […] cells after 48 hrs by sulforhodamine B assay; procedure, shortened: as §1
SNB-75 = assay: Anticancer activity against human SNB75 cells after 48 hrs by sulforhodamine B assay; conditions: SNB-75, 48 h; procedure, shortened: as §2
ACHN = assay: Anticancer activity against human ACHN cells after 48 hrs by sulforhodamine B assay; procedure, shortened: as §1
OVCAR-4 = assay: Anticancer activity against human OVCAR4 cells after 48 hrs by sulforhodamine B assay; conditions: OVCAR-4, 48 h; procedure, shortened: as §1
NCI-H322M = assay: Anticancer activity against human NCI-H322M cells after 48 hrs by sulforhodamine B assay; procedure, shortened: as §1
NCI-H522 = assay: Anticancer activity against human NCI-H522 cells after 48 hrs by sulforhodamine B assay; conditions: NCI-H522, 48 h; procedure, shortened: as §1
OVCAR-5 = assay: Anticancer activity against human OVCAR5 cells after 48 hrs by sulforhodamine B assay; conditions: OVCAR-5, 48 h; procedure, shortened: as §1
HT-29 = assay: Anticancer activity against human HT-29 cells after 48 hrs by sulforhodamine B assay; conditions: HT-29, 48 h; procedure, shortened: as §1
UO-31 = assay: Anticancer activity against human UO31 cells after 48 hrs by sulforhodamine B assay; conditions: UO-31, 48 h; procedure, shortened: as §2
T47D = assay: Anticancer activity against human T47D cells after 48 hrs by sulforhodamine B assay; procedure, shortened: as §2
IGROV-1 = assay: Anticancer activity against human IGROV1 cells after 48 hrs by sulforhodamine B assay; conditions: IGROV-1, 48 h; procedure, shortened: as §1
KM12 = assay: Anticancer activity against human KM12 cells after 48 hrs by sulforhodamine B assay; conditions: KM12, 48 h; procedure, shortened: as §1
A549 = assay: Anticancer activity against human A549 cells after 48 hrs by sulforhodamine B assay; conditions: A549, 48 h; procedure, shortened: as §1
HL-60(TB) = assay: Anticancer activity against human HL-60(TB) cells after 48 hrs by sulforhodamine B assay; conditions: HL-60, 48 h
Procedure, shortened: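 Run within the full 60-cell-line panel across a five-log dose range. GI50 was taken as the concentration causing 50% growth inhibition relative to untreated control cells.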

LOX IMVI = assay: Anticancer activity against human LOXIMVI cells after 48 hrs by sulforhodamine B assay; procedure, shortened: as §1
K562 = assay: Anticancer activity against human K562 cells after 48 hrs by sulforhodamine B assay; conditions: K562, 48 h; procedure, shortened: as §1
RXF 393 = assay: Anticancer activity against human RXF393 cells after 48 hrs by sulforhodamine B assay; conditions: RXF 393, 48 h; procedure, shortened: as §1
SN12C = assay: Anticancer activity against human SN12C cells after 48 hrs by sulforhodamine B assay; procedure, shortened: as §1
SK-OV-3 = assay: Anticancer activity against human SKOV3 cells after 48 hrs by sulforhodamine B assay; conditions: SK-OV-3, 48 h; procedure, shortened: as §1
SF-268 [6] = assay: Anticancer activity against human SF268 cells assessed as cell growth at 100 uM after 48 hrs by sulforhodamine B assay relative to control; conditions: SF-268, 48 h, read-out: Activity; procedure, shortened: as §3
SF-539 = assay: Anticancer activity against human SF539 cells after 48 hrs by sulforhodamine B assay; conditions: SF-539, 48 h; procedure, shortened: as §1
HCC 2998 = assay: Anticancer activity against human HCC2998 cells after 48 hrs by sulforhodamine B assay; conditions: HCC 2998, 48 h; procedure, shortened: as §1
UACC-257 = assay: Anticancer activity against human UACC257 cells after 48 hrs by sulforhodamine B assay; conditions: UACC-257, 48 h; procedure, shortened: as §2
SF-295 = assay: Anticancer activity against human SF295 cells after 48 hrs by sulforhodamine B assay; conditions: SF-295, 48 h; procedure, shortened: as §1
DU-145 = assay: Anticancer activity against human DU145 cells after 48 hrs by sulforhodamine B assay; conditions: DU-145, 48 h; procedure, shortened: as §1
NCI-H23 = assay: Anticancer activity against human NCI-H23 cells after 48 hrs by sulforhodamine B assay; conditions: NCI-H23, 48 h; procedure, shortened: as §1
NCI-H460 [7] = assay: Anticancer activity against human NCI-H460 cells assessed as cell growth at 100 uM after 48 hrs by sulforhodamine B assay relative to control; conditions: NCI-H460, 48 h, read-out: Activity; procedure, shortened: as §3
NCI-H460 [8] = assay: Anticancer activity against human NCI-H460 cells after 48 hrs by sulforhodamine B assay; conditions: NCI-H460, 48 h; procedure, shortened: as §1
HOP-92 = assay: Anticancer activity against human HOP92 cells after 48 hrs by sulforhodamine B assay; conditions: HOP-92, 48 h; procedure, shortened: as §1
CCRF-CEM = assay: Anticancer activity against human CCRF-CEM cells after 48 hrs by sulforhodamine B assay; procedure, shortened: as §1
COLO 205 = assay: Anticancer activity against human COLO205 cells after 48 hrs by sulforhodamine B assay; conditions: COLO 205, 48 h; procedure, shortened: as §1
SNB-19 = assay: Anticancer activity against human SNB19 cells after 48 hrs by sulforhodamine B assay; conditions: SNB-19, 48 h; procedure, shortened: as §1
MDA-MB-231 = assay: Anticancer activity against human MDA-MB-231 cells after 48 hrs by sulforhodamine B assay; conditions: MDA-MB-231, 48 h; procedure, shortened: as §1
TK-10 = assay: Anticancer activity against human TK10 cells after 48 hrs by sulforhodamine B assay; conditions: TK-10, 48 h; procedure, shortened: as §2
OVCAR-3 = assay: Anticancer activity against human OVCAR-3 cells after 48 hrs by sulforhodamine B assay; conditions: OVCAR-3, 48 h; procedure, shortened: as §1
U-251 = assay: Anticancer activity against human U251 cells after 48 hrs by sulforhodamine B assay; conditions: U-251, 48 h; procedure, shortened: as §2
HCT-15 = assay: Anticancer activity against human HCT15 cells after 48 hrs by sulforhodamine B assay; conditions: HCT-15, 48 h; procedure, shortened: as §1

## Fc1cc(C2=Nn3c(nnc3-c3cc(F)c(Cl)cc3Cl)SC2)c(Cl)cc1Cl
MOLT-4
  GI50: 16.9 µM
SR
  GI50: 25.4 µM
CAKI-1
  GI50: 20.6 µM
NCI/ADR-RES
  GI50: 27.4 µM
[1]
  GI50: 21.9 µM
Malme-3M
  GI50: 28.4 µM
MCF7 [2]
  growth at 100 µM: 44%
OVCAR-8
  GI50: 26 µM
UACC-62
  GI50: 13.3 µM
MCF7 [3]
  GI50: 16.8 µM
EKVX
  GI50: 24.6 µM
PC-3
  GI50: 16.9 µM
SK-MEL-28
  GI50: 21.5 µM
MDA-MB-435
  GI50: 27.8 µM
SW-620
  GI50: 22.6 µM
SF-268 [4]
  GI50: 18.5 µM
NCI-H226
  GI50: 14.9 µM
[5]
  GI50: 6 µM
SNB-75
  GI50: 26.2 µM
ACHN
  GI50: 26.6 µM
OVCAR-4
  GI50: 34.5 µM
NCI-H322M
  GI50: 29.1 µM
NCI-H522
  GI50: 24.2 µM
OVCAR-5
  GI50: 56.8 µM
HT-29
  GI50: 20.1 µM
UO-31
  GI50: 31.3 µM
T47D
  GI50: 4.93 µM
IGROV-1
  GI50: 29.8 µM
KM12
  GI50: 28.5 µM
A549
  GI50: 23.7 µM
HL-60(TB)
  GI50: 80.4 µM
LOX IMVI
  GI50: 21.6 µM
K562
  GI50: 17.8 µM
RXF 393
  GI50: 23.2 µM
SN12C
  GI50: 18.4 µM
SK-OV-3
  GI50: 29.2 µM
SF-268 [6]
  growth at 100 µM: 26%
SF-539
  GI50: 18.9 µM
HCC 2998
  GI50: 31.6 µM
UACC-257
  GI50: 30.2 µM
SF-295
  GI50: 20.3 µM
DU-145
  GI50: 36.6 µM
NCI-H23
  GI50: 21.8 µM
NCI-H460 [7]
  growth at 100 µM: 6%
NCI-H460 [8]
  GI50: 17.6 µM
HOP-92
  GI50: 11.3 µM
CCRF-CEM
  GI50: 22 µM
COLO 205
  GI50: 19 µM
SNB-19
  GI50: 22.7 µM
MDA-MB-231
  GI50: 13.4 µM
TK-10
  GI50: 37.4 µM
OVCAR-3
  GI50: 11.5 µM
U-251
  GI50: 20.4 µM
HCT-15
  GI50: 20.2 µM
